Laboratory results published in ChEMBL document CHEMBL1921710, “Anti-staphylococcal activity and β-lactam resistance attenuating capacity of structural analogues of (-)-epicatechin gallate” (2011).
Values after ≈ are worked out from the molar mass of the structure shown. Active and inactive are the calls of the source. The rule behind the calls is not given here.

Tests used:
[1] = test system: Staphylococcus aureus; assay: Antistaphylococcal activity against epidemic Staphylococcus aureus isolate 16 by CLSI broth microplate assay; type: functional
How it was run: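 MIC against MRSA clinical isolate EMRSA-16, measured by CLSI broth microplate dilution. Compounds were dissolved in 60% v/v EtOH, then diluted into broth.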

[2] = test system: Staphylococcus aureus; assay: Potentiation of oxacillin-induced antistaphylococcal activity against epidemic Staphylococcus aureus isolate 16 at 12.5 ug/mL by CLSI broth microplate assay; type: functional, organism-based
How it was run: (§1)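 Oxacillin MIC against EMRSA-16 with the analogue held at a fixed concentration. Run in 96-well trays with about 10^4 CFU in 100 μl Mueller–Hinton broth containing 2% w/v NaCl. Compounds were dissolved in 60% v/v EtOH before dilution into broth.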

[3] = test system: Staphylococcus aureus; assay: Potentiation of oxacillin-induced antistaphylococcal activity against epidemic Staphylococcus aureus isolate 16 at 6.25 ug/mL by CLSI broth microplate assay; type: functional, organism-based; how it was run: as §1

Row | Structure (SMILES) | MIC [1] [µg/mL] | Activity [2] | Activity [3]
1 | O=C(O[C@@H]1Cc2ccccc2O[C@@H]1c1ccccc1)c1cc(O)c(O)c(O)c1 | 16 (≈ 42.3 µM) | Active | Active
2 | O=C(O[C@@H]1Cc2c(O)cc(O)cc2O[C@@H]1c1ccccc1)c1cc(O)c(O)c(O)c1 | 64 (≈ 156 µM) | Active | Active
3 | O=C(O[C@@H]1Cc2c(O)cc(O)cc2O[C@@H]1c1cccc(O)c1)c1cc(O)c(O)c(O)c1 | 128 (≈ 300 µM) | Active | 
4 | O=C(O[C@@H]1Cc2c(O)cc(O)cc2O[C@@H]1c1cc(O)cc(O)c1)c1cc(O)c(O)c(O)c1 | 128 (≈ 289 µM) | Active | 
5 | O=C(O[C@@H]1Cc2c(O)cc(O)cc2O[C@@H]1c1ccc(O)c(O)c1)c1cc(O)c(O)c(O)c1 [EPICATECHIN GALLATE] | 128 (≈ 289 µM) | Active | 
6 | O=C(N[C@@H]1Cc2c(O)cc(O)cc2O[C@@H]1c1ccc(O)c(O)c1)c1cc(O)c(O)c(O)c1 |  | Active | 
7 | Cc1onc(-c2ccccc2)c1C(=O)N[C@@H]1C(=O)N2[C@@H]1SC(C)(C)[C@@H]2C(=O)O [OXACILLIN] | 512 (≈ 1280 µM) |  | 
8 | O=C(O[C@@H]1Cc2ccccc2O[C@H]1c1ccccc1)c1cc(O)c(O)c(O)c1 | 16 (≈ 42.3 µM) | Active | Active
